Measurements: ChEMBL document CHEMBL4196093, “Small-Molecule Activator of UNC-51-Like Kinase 1 (ULK1) That Induces Cytoprotective Autophagy for Parkinson's Disease Treatment” (J Med Chem, 2018)

Assays:
[1] = target: T1, Serine/threonine-protein kinase ULK1 (Homo sapiens) (UniProt O75385); assay: Induction of human recombinant N-terminal GST tagged-ULK1 (1 to 649 residues) kinase activity expressed in baculovirus infected insect Sf9 cells at 100 nM using MBP as substrate after 60 mins by ADP-glo assay relative to control
T1 sequence (whole entry): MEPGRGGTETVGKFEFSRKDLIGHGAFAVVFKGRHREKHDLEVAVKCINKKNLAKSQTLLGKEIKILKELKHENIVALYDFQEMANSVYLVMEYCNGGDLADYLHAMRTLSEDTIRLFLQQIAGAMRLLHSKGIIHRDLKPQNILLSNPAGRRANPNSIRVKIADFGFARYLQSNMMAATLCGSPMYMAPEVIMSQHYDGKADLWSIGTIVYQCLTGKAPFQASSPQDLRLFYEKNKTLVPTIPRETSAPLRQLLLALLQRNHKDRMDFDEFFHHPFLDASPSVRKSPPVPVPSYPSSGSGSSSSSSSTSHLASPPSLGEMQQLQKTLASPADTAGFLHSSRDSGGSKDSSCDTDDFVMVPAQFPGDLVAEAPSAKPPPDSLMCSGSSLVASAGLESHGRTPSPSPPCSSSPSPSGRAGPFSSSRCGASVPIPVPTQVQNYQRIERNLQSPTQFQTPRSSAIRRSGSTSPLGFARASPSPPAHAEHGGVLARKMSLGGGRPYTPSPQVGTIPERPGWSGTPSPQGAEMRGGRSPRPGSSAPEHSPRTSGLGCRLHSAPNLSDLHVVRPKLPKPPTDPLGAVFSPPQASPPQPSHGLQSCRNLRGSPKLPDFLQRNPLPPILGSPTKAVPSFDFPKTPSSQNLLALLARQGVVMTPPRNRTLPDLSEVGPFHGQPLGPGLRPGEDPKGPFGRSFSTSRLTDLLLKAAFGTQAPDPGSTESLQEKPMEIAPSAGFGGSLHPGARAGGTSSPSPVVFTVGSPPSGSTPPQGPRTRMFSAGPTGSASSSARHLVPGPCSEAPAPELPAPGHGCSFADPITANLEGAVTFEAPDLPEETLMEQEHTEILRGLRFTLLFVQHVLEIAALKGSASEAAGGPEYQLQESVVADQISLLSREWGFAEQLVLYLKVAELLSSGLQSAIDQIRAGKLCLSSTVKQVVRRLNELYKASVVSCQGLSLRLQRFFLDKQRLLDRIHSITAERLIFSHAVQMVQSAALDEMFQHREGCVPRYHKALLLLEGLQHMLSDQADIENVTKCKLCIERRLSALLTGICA
In short: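 Recombinant human ULK1 (10 ng) with MBP (0.1 µg/µl)/10 µM ATP and compound at 100 nM in 40 mM Tris pH 7.5, 20 mM MgCl2, 50 µM DTT, 0.1 mg/ml BSA. Incubated 60 min at room temperature; ADP-Glo luminescence read. Three independent experiments, mean ± SEM.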

[2] = target: T1, Serine/threonine-protein kinase ULK1 (Homo sapiens); assay: Induction of ULK1-mediated autophagy in human SH-SY5Y cells at 1 uM after 6 hrs by MDC-staining based flow cytometric analysis relative to control; format: cell-based
In short: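 Autophagy scored as percentage of MDC-positive SH-SY5Y cells by flow cytometry after 1 µM compound; mean ± SEM.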

CN1CCN(CC(OC(=O)c2ccccc2)c2ccccc2)CC1 (configuration not stated)
Activity [1]: 156%
Activity [2]: 9.59%

O=C(Nc1ccccc1Cl)N[C@@H](C(=O)Nc1cccc(Br)c1)c1ccccc1
Activity [1]: 161%
Activity [2]: 26.3%

CN1CCN(CC(OC(=O)Cc2ccccn2)c2ccccc2)CC1 (configuration not stated)
Activity [1]: 143%
Activity [2]: 9.99%

COc1ccc(CCNC(=S)N[C@@H](C(=O)Nc2cc(C(F)(F)F)cc(C(F)(F)F)c2)c2ccccc2)cc1OC
Activity [1]: 184%
Activity [2]: 39%

C[C@@H](NC(=O)[C@H](NC(=O)Nc1ccc(C(F)(F)F)cc1)c1ccccc1)c1ccccc1
Activity [1]: 209%
Activity [2]: 38.3%

COc1ccc(N2CCN(CC(OC(=O)c3ccc(F)cc3)c3ccccc3)CC2)cc1 (configuration not stated)
Activity [1]: 168%
Activity [2]: 11.1%

O=C(Nc1ccc(F)cc1F)[C@H](NCCc1ccc(O)cc1)c1ccccc1
Activity [1]: 198%
Activity [2]: 32.1%

Cc1ccccc1NC(=O)[C@H](NCCc1ccc(F)cc1)c1ccccc1
Activity [1]: 164%
Activity [2]: 24.5%

COc1ccc(CC(=O)OC(CN2CCN(C)CC2)c2ccccc2)cc1OC (configuration not stated)
Activity [1]: 139%
Activity [2]: 6.22%

COc1ccc(CCN[C@@H](C(=O)Nc2ccc(F)cc2F)c2ccccc2)cc1OC
Activity [1]: 151%
Activity [2]: 22.4%

COc1ccc(N2CCN(CC(OC(=O)c3cccc(C(F)(F)F)c3)c3ccccc3)CC2)cc1 (configuration not stated)
Activity [1]: 162%
Activity [2]: 11.6%

CN(C)c1ccc(CCN[C@@H](C(=O)Nc2ccc(F)cc2F)c2ccccc2)cc1
Activity [1]: 149%
Activity [2]: 20.2%

O=C(Nc1cccc(Br)c1)[C@H](NC(=S)Nc1ccccc1)c1ccccc1
Activity [1]: 176%
Activity [2]: 32.9%

O=C(Nc1ccc(C(F)(F)F)cc1)N[C@@H](C(=O)Nc1cccc(Br)c1)c1ccccc1
Activity [1]: 179%
Activity [2]: 33.6%

O=C(Nc1ccccc1Cl)N[C@@H](C(=O)Nc1cc(F)ccc1F)c1ccccc1
Activity [1]: 144%
Activity [2]: 19.6%

COc1ccc(NC(=O)N[C@@H](C(=O)Nc2cccc(Br)c2)c2ccccc2)cc1
Activity [1]: 157%
Activity [2]: 28.6%

C[C@@H](NC(=O)[C@H](NC(=O)Nc1ccccc1Cl)c1ccccc1)c1ccccc1
Activity [1]: 158%
Activity [2]: 19.3%

Cc1ccc(NC(=O)N[C@@H](C(=O)Nc2cc(F)ccc2F)c2ccccc2)cc1
Activity [1]: 153%
Activity [2]: 24%

O=C(Nc1ccc(F)cc1F)[C@H](NCCc1cccc2ccccc12)c1ccccc1
Activity [1]: 168%
Activity [2]: 26.2%

COc1ccc(C(=O)OC(CN2CCN(c3ccc(OC)cc3)CC2)c2ccccc2)cc1 (configuration not stated)
Activity [1]: 155%
Activity [2]: 11.2%

CN1CCN(CC(OC(=O)c2ccccc2C(F)(F)F)c2ccccc2)CC1 (configuration not stated)
Activity [1]: 151%
Activity [2]: 10%

O=C(Nc1cc(F)ccc1F)[C@H](NC(=S)Nc1ccccc1)c1ccccc1
Activity [1]: 197%
Activity [2]: 39.4%

O=C(Nc1cccc(Br)c1)[C@H](NC(=S)Nc1cc(C(F)(F)F)cc(C(F)(F)F)c1)c1ccccc1
Activity [1]: 217%
Activity [2]: 39.6%

Cc1ccc(NC(=O)N[C@@H](C(=O)Nc2cccc(Br)c2)c2ccccc2)cc1
Activity [1]: 147%
Activity [2]: 25.4%

CN1CCN(CC(OC(=O)c2ccccc2F)c2ccccc2)CC1 (configuration not stated)
Activity [1]: 149%
Activity [2]: 6.56%

COc1ccc(N2CCN(CC(OC(=O)c3ccccc3F)c3ccccc3)CC2)cc1 (configuration not stated)
Activity [1]: 152%
Activity [2]: 11.8%

Cc1ccccc1NC(=O)[C@H](NCCc1ccc(O)cc1)c1ccccc1
Activity [1]: 158%
Activity [2]: 21%

COc1ccc(N2CCN(CC(OC(=O)c3ccc(Cl)cc3Cl)c3ccccc3)CC2)cc1 (configuration not stated)
Activity [1]: 150%
Activity [2]: 11.8%

COc1ccc(N2CCN(CC(OC(=O)c3ccc(C)cc3)c3ccccc3)CC2)cc1 (configuration not stated)
Activity [1]: 139%
Activity [2]: 4.51%

O=C(Nc1cccc(Cl)c1)N[C@@H](C(=O)Nc1cc(F)ccc1F)c1ccccc1
Activity [1]: 159%
Activity [2]: 24.7%

O=C(Nc1ccc(F)cc1F)[C@H](NCCc1cccc(F)c1)c1ccccc1
Activity [1]: 161%
Activity [2]: 23.4%

COc1ccc(CCN[C@@H](C(=O)Nc2ccccc2C)c2ccccc2)cc1OC
Activity [1]: 147%
Activity [2]: 18.1%

COc1ccc(CCNC(=O)N[C@@H](C(=O)Nc2cccc3ccccc23)c2ccccc2)cc1OC
Activity [1]: 139%
Activity [2]: 20.9%

C[C@@H](NC(=O)[C@H](NC(=O)Nc1cccc2ccccc12)c1ccccc1)c1ccccc1
Activity [1]: 149%
Activity [2]: 19.6%

COc1ccc(CCNC(=S)N[C@@H](C(=O)Nc2ccccc2)c2ccccc2)cc1OC
Activity [1]: 170%
Activity [2]: 36.7%

Cc1cccc(C)c1NC(=O)N[C@@H](C(=O)Nc1cccc(Br)c1)c1ccccc1
Activity [1]: 155%
Activity [2]: 27.1%

O=C(Nc1ccc(F)cc1F)[C@H](NCCc1ccc(Cl)c(Cl)c1)c1ccccc1
Activity [1]: 174%
Activity [2]: 31.4%

Cc1ccc(NC(=O)N[C@@H](C(=O)N[C@H](C)c2ccccc2)c2ccccc2)cc1
Activity [1]: 148%
Activity [2]: 16.6%

Cc1ccc(CCN[C@@H](C(=O)Nc2ccccc2C)c2ccccc2)cc1
Activity [1]: 139%
Activity [2]: 13.8%

Cc1ccccc1NC(=O)[C@H](NC(=O)Nc1cccc(Cl)c1)c1ccccc1
Activity [1]: 156%
Activity [2]: 27.4%

COc1ccc(NC(=O)N[C@@H](C(=O)N[C@H](C)c2cc(F)ccc2F)c2ccccc2)cc1
Activity [1]: 153%
Activity [2]: 30.9%

COc1ccc(N2CCN(CC(OC(=O)c3cccc(Cl)c3)c3ccccc3)CC2)cc1 (configuration not stated)
Activity [1]: 163%
Activity [2]: 13.4%

COc1ccc(CCNC(=O)N[C@@H](C(=O)Nc2c(C)cccc2C)c2ccccc2)cc1OC
Activity [1]: 144%
Activity [2]: 23.2%

COc1ccc(CCNC(=O)N[C@@H](C(=O)Nc2cccc(Cl)c2)c2ccccc2)cc1OC
Activity [1]: 168%
Activity [2]: 31.1%

COc1ccc(N2CCN(CC(OC(=O)c3ccc(-c4ccccc4)cc3)c3ccccc3)CC2)cc1 (configuration not stated)
Activity [1]: 147%
Activity [2]: 9.2%

COc1ccc(CCNC(=O)N[C@@H](C(=O)Nc2ccc(C)cc2)c2ccccc2)cc1OC
Activity [1]: 148%
Activity [2]: 24.3%

COc1ccc(NC(=O)N[C@@H](C(=O)N[C@H](C)c2ccccc2)c2ccccc2)cc1
Activity [1]: 145%
Activity [2]: 19.2%

C[C@@H](NC(=O)[C@H](NC(=O)Nc1cccc(Cl)c1)c1ccccc1)c1ccccc1
Activity [1]: 169%
Activity [2]: 22.7%

CN1CCN(CC(OC(=O)c2cccc(Br)c2)c2ccccc2)CC1 (configuration not stated)
Activity [1]: 159%
Activity [2]: 11.4%

O=C(Nc1ccc(F)cc1F)[C@H](NCCc1ccc(Br)cc1)c1ccccc1
Activity [1]: 171%
Activity [2]: 28.2%

Cc1ccccc1NC(=O)[C@H](NCCc1ccc([N+](=O)[O-])cc1)c1ccccc1
Activity [1]: 142%
Activity [2]: 16.6%

Cc1ccc(NC(=O)N[C@@H](C(=O)Nc2ccccc2C)c2ccccc2)cc1
Activity [1]: 174%
Activity [2]: 34.9%

Cc1ccccc1NC(=O)[C@H](NC(=O)Nc1cccc2ccccc12)c1ccccc1
Activity [1]: 146%
Activity [2]: 24.4%

O=C(Nc1cccc2ccccc12)N[C@@H](C(=O)Nc1cc(F)ccc1F)c1ccccc1
Activity [1]: 151%
Activity [2]: 22.3%

C[C@@H](NC(=O)[C@H](NC(=S)Nc1ccccc1)c1ccccc1)c1ccccc1
Activity [1]: 169%
Activity [2]: 32.2%

COc1cccc(CCN[C@@H](C(=O)Nc2ccc(F)cc2F)c2ccccc2)c1
Activity [1]: 148%
Activity [2]: 20.6%
